High-throughput results (PubChem BioAssay)
APP 5UTR inh – APP translation inhibition | inhibition, % at 2 µM | AID 1285 | SH-SY5Y APP 5'UTR-luciferase reporter, luminescence | 190,000 tested, 0.82% active;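 active = inhibition above a set limit, derived from the sample mean plus 3 SD, cut at about 45% in these data; inconclusive = one replicate passes the limit while the other fails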
697 NFkB inh – inhibitors of the PMA/ionomycin-induced NF-kB reporter in 697 B cells; 697 B-cell NF-kB luciferase reporter, 16 h; inhibition, % at 4 µM; 330,000 tested, 0.33% active; AID 435022; in the data active = inhibition above about 35%
Lipid droplet – modulators of hepatic lipid droplet formation; AML12 mouse hepatocytes, oleate lipid droplets, BODIPY imaging; 240,000 tested, 0.4% active; inhibition, % at 6.5 µM;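 active = lipid droplet intensity inhibited by at least 50%, with more than 500 cells counted; inconclusive = wells with under 300 cells, treated as cytotoxic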
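System: AML12 hepatocytes (mouse). Probe or stimulus: oleic acid at 100 µM to induce lipid droplet formation. Times: overnight treatment with compound plus oleate. Detection: Image-based BODIPY and DAPI two-channel analysis. Evaluation: percent inhibition of filter-corrected integrated lipid droplet intensity per well.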
TAG inh – reduces triacylglycerol accumulation in H9c2 cells | Nile Red lipid (TAG) fluorescence; cells loaded with 200 µM oleic acid | inhibition, % at 12.5 µM | 230,000 tested, 0.66% active;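 active = pattern-corrected inhibition of lipid staining of at least 50% with the nuclear-stain viability signal not falling by more than 50%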;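 also: 0% = DMSO wells and 100% = triacsin C control wells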
Jurkat NFkB inh – inhibitors of the PMA/ionomycin-induced NF-kB reporter in Jurkat cells | PMA/ionomycin-induced NF-kB luciferase reporter, luminescence | 330,000 tested, 0.53% active | AID 435003 | inhibition, % at 4 µM; in the data active = inhibition above about 50%
aSyn UTR inh – MLPCN primary screen, SNCA 5' untranslated region; alpha-synuclein 5'UTR reporter, inhibitor activity; inhibition, % (tested at 7.5 µM); 300,000 tested, 0.82% active; AID 1813; in the data active = inhibition above about 60%; inconclusive = no clear call, values can overlap the other calls;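 also: H4 neuroglioblastoma cells stably carrying SNCA 5'UTR luciferase fusion; 0% = DMSO wells and 100% = positive control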
TAG conf – triacylglycerol accumulation inhibition, confirmation. shares compounds with TAG inh. H9c2 lipid accumulation, Nile Red fluorescence; cells loaded with 200 µM oleic acid. inhibition, % at 12.5 µM. 990 tested, 71% active. AID 651629;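 active = mean inhibition across replicates of 40% or more; inactive = mean inhibition below 40%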;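 also: plate controls were DMSO only wells for no effect and Triacsin C treated wells for full effect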
* hit, by the source's call; ? = inconclusive; . = no result shown. Most compounds without a hit are left out; they make up all but 1.9% or so of the library.

SMILES	APP 5UTR inh	697 NFkB inh	Lipid droplet	TAG inh	Jurkat NFkB inh	aSyn UTR inh	TAG conf
Fc1ccccc1CSc1nnc(-c2cccnc2)o1	-72	-67	2	-5	-80	-69	.
COc1ccc2cc(C#N)c(SCC(=O)N3CCCC3)nc2c1	1	-2	-5	11	-29	-20	.
Cc1ccc(-n2c(=O)[nH]c3cc(C(=O)NC4CCN(Cc5ccccc5)CC4)ccc3c2=O)cc1	0	0	.	75*	18	-5	28
CCO[C@@H]1OC(C(=O)NCc2nc3ccccc3[nH]2)=C[C@H](c2cn(C(C)=O)c3ccccc23)[C@H]1CCCO	11	18	12	53*	27	13	28
CCCCCCCC(=O)Nc1cc(C(=O)NCCC)ccc1N1CCC2(CC1)CC(c1cccc(Br)c1)=NO2	.	-13	.	70*	3	14	61*
COc1cc(/C=C/CN2CCC(C(=O)NC(c3ccc(F)cc3)c3ccc4ccccc4n3)CC2)ccc1OC(C)=O (stereo unspecified)	.	.	.	54*	.	.	54*
Cn1c(=O)c2sccc2n2c(CCCC(=O)NCc3ccc(F)cc3)nnc12	.	5	-11	.	6	22	.
COc1cc(NC(=O)c2nccn2C)cc(C(=O)Nc2cccc(C(F)(F)F)c2)c1	.	-24	7	107*	44	4	26
O=C(COC(=O)CN1C(=O)C2CCCCC2C1=O)NC1CCS(=O)(=O)C1 (stereo unspecified)	8	13	-5	.	-11	15	.
C=CCn1c(O)c(N=NC(=S)Nc2cccc(OC)c2)c2ccccc21	35	-8	-3	.	-3	50	.
CCNC(=O)C1(C)CCCN(C(=O)c2nc3ccccc3s2)C1 (stereo unspecified)	.	.	.	12	.	.	.
Cc1occc1-c1nnc(SCC(=O)NC2CC2)n1C(C)C	.	-16	-2	-7	11	-7	.
C=CCC[C@@H](Cc1ccc(F)cc1)C(=O)OC[C@@H](NC(=O)[C@@H](CC=C)CC(=O)N[C@H](CO)Cc1ccccc1)C(C)(C)C	.	-1	.	62*	-2	.	66*
CN(C)CCCNC(=O)C[C@H]1C[C@H](C(=O)N2CCCCC2)[C@@]2(CCc3ccccc3)c3[nH]c4cc(-c5ccco5)ccc4c3CCN2C1=O	.	4	.	57*	.	.	70*
CC(/C=C1\SC(=S)N(CCC(=O)Nc2cccc(C(=O)O)c2)C1=O)=C\c1ccccc1	.	9	0	.	10	-12	.
Cc1ccnc(N2CCC(C(=O)Nc3ccc(Oc4ccccc4)cc3)CC2)n1	-7	-33	.	52*	3	3	14
COc1ccc(NS(=O)(=O)c2cc(C)ccc2NC(=O)c2cc(C)oc2C)cc1	95*	-14	-40	62*	41	103*	79*
CN(C)CC(O)c1ccc(C=Cc2ccc(Cl)cc2)cc1 (stereo unspecified)	.	.	.	73*	.	.	44*
COc1ccc(OC)c(Nc2nc(-c3sc(NC(=O)CC(C)C)nc3C)cs2)c1	-1	-25	.	58*	1	?	65*
O=C(NC(Cc1c[nH]c2ccccc12)C(=O)O)c1cccs1 (stereo unspecified)	5	3	0	4	7	5	.
Cc1cc(NC(=O)CCS(=O)(=O)c2nc(-c3ccccc3)cc(C(F)(F)F)n2)no1	.	-82	3	25	21	.	.
